Hck-Nef inh: inhibitors of Nef-activated human Hck kinase, primary screen, biochemical, Z-Lyte FRET, 384-well, Hck-YEEI; Tyrosine-protein kinase HCK (Homo sapiens), P08631; Recombinant Hck-YEEI plus Nef, Z-Lyte FRET kinase assay; inhibition, % at 20 µM; 220,000 tested, 0.68% active;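 active = Hck-Nef kinase inhibition above about 50%, limit read from the data; inactive = inhibition below that limit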
Target sequence (P08631 whole entry, looked up): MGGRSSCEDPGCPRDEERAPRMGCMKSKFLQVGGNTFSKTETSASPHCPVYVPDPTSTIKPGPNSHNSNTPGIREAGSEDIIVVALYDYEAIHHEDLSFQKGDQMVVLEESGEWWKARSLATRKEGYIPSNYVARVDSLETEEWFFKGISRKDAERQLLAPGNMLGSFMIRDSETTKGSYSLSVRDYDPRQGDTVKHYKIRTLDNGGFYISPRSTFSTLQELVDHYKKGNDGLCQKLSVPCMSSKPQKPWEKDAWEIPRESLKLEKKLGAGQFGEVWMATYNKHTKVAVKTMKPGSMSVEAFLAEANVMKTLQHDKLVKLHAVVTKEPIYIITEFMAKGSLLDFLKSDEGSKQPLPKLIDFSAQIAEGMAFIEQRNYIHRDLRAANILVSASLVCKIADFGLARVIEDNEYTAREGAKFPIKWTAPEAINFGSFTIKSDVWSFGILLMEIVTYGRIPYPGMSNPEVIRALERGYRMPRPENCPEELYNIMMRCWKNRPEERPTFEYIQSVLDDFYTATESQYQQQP
RanGTP-Imp inh: inhibitors of RanGTP-importin-beta interaction, primary screen, biochemical, FRET, CFP-Ran, YFP-importin-beta, homogeneous | cell-free CFP-Ran/YFP-importin-beta FRET ratio | inhibition, % (concentration not given with the values) | 300,000 tested, 1.1% active | AID 2216, 2009;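 active = more than half of the replicate wells show a fall in the fluorescence ratio signal beyond about 16%, limit read from the data, passing the limit was not always enough; inconclusive = exactly half of the replicate wells pass the set limit; inactive = fewer than half of replicates pass the limit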
CaV13 ICDI inh: Primary screen for inhibitors of IQ motif and Ca2+-dependent inactivation inhibitor domain binding in CACNA1D, Förster resonance energy transfer in living cells, …; HEK cells, CFP/YFP FRET ICDI-IQ, plate reader, 10 min; percent FRET-ratio fall versus neutral wells; inhibition, % at 12.3 µM; 340,000 tested, 0.098% active; AID 743397;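 active = mean replicate inhibition of at least 30% and at least 1% of replicates passing that level; inconclusive = only one of the two criteria is met; inactive = neither criterion is met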
Runt-SMMHC FRET: inhibitors of RUNX1 Runt–CBFb-SMMHC binding, primary screen, biochemical, FRET, Cerulean-Runt, Venus-CBFb-SMMHC, uHTS; Cerulean-Runt/Venus-CBFb-SMMHC FRET ratio 530/480, 1 h; inhibition, % at 20 µM; 220,000 tested, 0.74% active; Runt-related transcription factor 1 (Homo sapiens) + Core-binding factor subunit beta …;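 active = mean inhibition across duplicate retests at 20 µM reaching about 50%, limit read from the data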;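 also: inhibitors lower the FRET ratio by blocking Runt binding to CBFb-SMMHC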
Runt-CBFb FRET: inhibitors of RUNX1 Runt–CBFb binding, primary screen, biochemical, FRET, Cerulean-Runt, Venus-CBFb, uHTS; Runt-related transcription factor 1 (Homo sapiens) + Core-binding factor subunit beta …; Cerulean-Runt/Venus-CBFb FRET ratio 530/480, 1 h; inhibition, % at 20 µM; 220,000 tested, 0.46% active;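 active = inhibition over about 50% at 20 µM in the single-dose screen, limit read from the data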
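Reagent – Venus-CBFb binding partner, 100 nM · Assay system – Cerulean-tagged RUNX1 Runt domain (FRET donor) fusion protein · Input – 100 nM per protein · Incubation – two 1 h room-temperature incubations shielded from light · Measured by – FRET fluorescence · Medium – Tris buffer pH 7.5 with salts and BSA · Benchmarks – unlabeled CBFb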
A number is an active result; . = inactive; ? = inconclusive; / = no result shown; + = active, no number. Rows were chosen to be rich in hits. Some 1.5% of all compounds tested hit in one or more screens of this group.

SMILES	Hck-Nef inh	RanGTP-Imp inh	CaV13 ICDI inh	Runt-SMMHC FRET	Runt-CBFb FRET
Oc1ccc(-c2nc3ccccc3s2)c(O)c1	163.0	.	.	.	.
CCCCn1c(NS(=O)(=O)c2ccccc2)c(S(=O)(=O)c2ccc(C)cc2)c2nc3ccccc3nc21	65.8	51.3	.	53.2	.
CCOC(=O)N1CCc2c(sc(NC(C)=O)c2C(N)=O)C1	.	.	.	/	/
CC1CCCCC1NC(=O)CN1C(=O)c2cccc(N)c2C1=O (stereo unspecified)	.	.	+	85.9	.
Cc1ccccc1C(=O)NC(=S)Nc1ccccc1C(=O)O	.	.	.	.	.
CC(=O)Oc1ccc2cc(-c3nc4ccccc4n3C)c(=O)oc2c1	.	147.1	33.0	.	.
C=C(C)Cc1c(C)c(C#N)c2nc3ccccc3n2c1NCCCN(C)C	.	38	.	.	.
Cc1nnc(SCC(=O)Nc2sc3c(c2C(=O)c2ccccc2)CCCC3)s1	.	.	.	.	.
CCc1c(C)nc2c(Br)cccc2c1SCCC#N	.	29	.	.	.
Cc1cc(=O)oc2cc(NS(=O)(=O)c3ccc(F)cc3)ccc12	106	.	.	67	.
COc1ccc(CCNC(=O)c2cc3c(=O)n4cccc(C)c4nc3n(Cc3ccncc3)c2=N)cc1	/	/	/	132.4	105.3
Cc1ccc(O)c(Nc2c3ccccc3nc3ccccc23)c1	/	24	.	/	/
Cc1ccc(-c2cn3nc(-c4ccccc4)c(-c4ccccc4)nc3n2)cc1	.	90	.	.	.
COc1ccc2[nH]c3c4c(ccc3c2c1)C(=O)C=CC4=O	.	/	.	.	55
O=c1c2cnn(-c3ccccc3)c2nc(-c2cccs2)n1-c1ccc(Cl)cc1	.	.	.	.	.
COc1ccc(C(=O)NCCCNc2nc3cc(C)cc(C)c3cc2C#N)cc1	/	/	.	/	/
COC(=O)C1=CN(CCCN2CCCC2=O)C=C(C(=O)OC)C1c1cccs1	.	?	.	87	.
CCN1C(=O)N/C(=C/c2ccc(C)o2)C1=O	.	.	.	.	.
Cc1cccn2c(=O)c3cc(C(=O)NCCc4ccccc4)c(=N)n(Cc4ccco4)c3nc12	/	73.5	.	/	/
CCN(CC)c1cc(C)c(C#N)c2nc3ccccc3n12	.	32	.	90	55
CC(C)(C)C1=CC(=O)C(=O)C(C(C)(C)C)=C1	55.7	.	/	.	.
Cc1ccc(S(=O)(=O)/C(C#N)=C/c2c(N3CCC(C(N)=O)CC3)nc3ccccn3c2=O)cc1	.	34	.	.	.
O=C(NCc1ccc(C(F)(F)F)cc1)C1CC(c2ccc(C(F)(F)F)cc2)=NO1 (stereo unspecified)	/	.	.	/	/
CCn1cc(Br)c(C(=O)Nc2ccc(Cl)c(Cl)c2)n1	.	57.2	.	.	.
O=C(NCc1ccco1)C(=O)NCc1ccccc1Cl	.	.	.	.	.
SMILES	Hck-Nef inh	RanGTP-Imp inh	CaV13 ICDI inh	Runt-SMMHC FRET	Runt-CBFb FRET
CNc1cc(C)c(C#N)c2nc3ccccc3n12	/	.	.	/	/
Cc1nnc(SCc2nnc(-c3cccs3)o2)s1	.	174.7	.	.	.
Cc1oc2cc(O)ccc2c(=O)c1-c1ccccc1	.	.	.	.	.
CCOc1ccc(NC(=S)N(CCN2CCOCC2)Cc2ccc3c(c2)CCCN3CC)cc1	.	.	?	.	.
CCOC(=O)CC(=O)CSc1nc(C)cc(C)c1C#N	.	?	.	.	.
COc1cc(NS(=O)(=O)c2ccc(N/C=C\C(=O)c3ccc(OC)c(OC)c3)cc2)nc(OC)n1	.	.	.	83	.
CCCCNC(=O)N(CC)c1c(N)n(Cc2ccccc2)c(=O)[nH]c1=O	.	.	.	.	.
CC(=O)OCC1=C(C(=O)O)N2C(=O)C(NC(=O)c3ccc(F)cc3)C2SC1 (stereo unspecified)	.	.	.	.	.
CC(=O)c1cccc(Nc2nc(-c3ccccc3)nc3ccccc23)c1	/	.	.	/	/
CC(C)N(C(=O)CS(=O)(=O)c1ccc(Cl)c(Cl)c1)C(C)C	.	?	.	.	.
CCN(CC)c1ccc2cc(C(N)=O)c(=N)oc2c1	.	150.7	.	92.2	.
O=C1NC(=S)S/C1=C\c1ccc(SCc2ccccc2)o1	.	/	.	.	.
CCOc1oc(-c2ccc(OC)cc2)nc1C(F)(F)F	.	?	.	.	.
COc1ccc(CNC(=O)COC(=O)c2cc(-c3ccc(Cl)s3)nc3ccccc23)cc1	.	17	/	.	.
COc1ccc(NC(=O)C2CCC(CNS(=O)(=O)c3cccs3)CC2)cc1 (stereo unspecified)	.	.	31	.	.
CCOC(=O)C1CCCN(C(=O)Cn2sc3nc(C)cc(C)c3c2=O)C1 (stereo unspecified)	.	.	/	59.4	.
Cc1ccc2nc3c(cc(C(N)=S)c(=N)n3CCCOC(C)C)c(=O)n2c1	.	188	34	.	.
Cc1cc2oc(=O)cc(CN3CCN(C/C=C/c4ccccc4)CC3)c2cc1O	.	.	.	.	.
COc1ccccc1C1C2=C(CCCC2=O)N(CC(=O)O)C2=C1C(=O)CCC2	/	117.7	.	/	/
O=C1C(Nc2ccc(O)cc2)=C/C(=N/S(=O)(=O)c2cccs2)c2ccccc21	.	.	.	.	.
Cc1nc(N2CCN(C(=O)c3ccco3)CC2)c(C#N)c2c1CCCC2	/	.	.	/	/
CCSC1=C(C#N)C2(CCCCC2)C(C#N)C(=O)N1 (stereo unspecified)	.	/	.	.	.
NC(=O)c1nsc(C(=O)N(CC(=O)NC2CCCC2)c2cnc3ccccc3c2)c1N	.	?	/	.	.
CCCCOC(=O)CSC1=C(C#N)C(c2ccccc2OCC)C(C#N)C(=O)N1 (stereo unspecified)	.	?	/	.	.
O=C(Nc1cnccn1)c1cccc(C(F)(F)F)c1	.	.	.	.	.
SMILES	Hck-Nef inh	RanGTP-Imp inh	CaV13 ICDI inh	Runt-SMMHC FRET	Runt-CBFb FRET
CC(C)OC(=O)CC(=O)CSc1nc2c(cc1C#N)CCCCC2	.	26	.	71	.
COc1ccc(CC(C)NS(=O)(=O)c2ccc3c(c2)CCN3S(C)(=O)=O)cc1OC (stereo unspecified)	/	.	.	/	/
COc1ccc(NC(=O)CC(C(=O)O)N2CCCCC2)cc1 (stereo unspecified)	.	.	.	.	.
CCOc1ccc(NC(=O)CN(C)C(=O)CCCNC(=O)c2ccc(Cl)cc2)cc1OCC	/	/	32	/	/
COC(=O)c1ccc2nc(Nc3nc4c(F)cc(F)cc4s3)sc2c1	.	71	.	.	.
Cc1cccn2c(=O)c3cc(C#N)c(=O)n(CC4CCCO4)c3nc12 (stereo unspecified)	+	/	/	60.4	.
